Measured values: ChEMBL document CHEMBL5724801, “EUbOPEN Chemogenomics Library - Multiplex” (2024)
“And” between values parts separate entries of the source, which are not always exact repeats. Equal values may be shown once.

Test system: HEK-293T
Assay: Multiplex assay against HEK293T
Type: toxicity, cell-based
Conditions: human
Procedure, shortened: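 Live cells were stained at seeding with Hoechst33342, BioTracker Green Microtubule Cytoskeleton Dye, MitoTracker Red and Annexin V Alexa Fluor 680, then imaged on a CQ1 microscope at 37°C and 5% CO2 after compound addition. CellPathfinder machine-learning gating split cells into Hoechst high-intensity objects or normal cells. Normal cells were split into healthy, pyknosed or fragmented nuclei, and pyknosed cells into mitotic or apoptotic. Tubulin, mitochondrial-mass and membrane-permeability phenotypes are per cents of healthy-nucleus cells.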

[1] = 12 h, 1 µM, compound concentration 1 uM
[2] = 12 h, 10 µM, compound concentration 10 uM
[3] = 24 h, 1 µM, compound concentration 1 uM
[4] = 24 h, 10 µM, compound concentration 10 uM
[5] = 48 h, 1 µM, compound concentration 1 uM
[6] = 48 h, 10 µM, compound concentration 10 uM

With CN[C@@H](C)C(=O)N[C@H](C(=O)N1CCC[C@H]1C(=O)Nc1snnc1-c1ccccc1)C1CCCCC1 [GDC-0152] the “Population Apoptotic (%)” value [1] was 31% and 60%, the “Population Fragmented Nuclei (%)” value [1] was 5% and the “Population Healthy Nuclei (%)” value [1] was 78% and 79%. The “Population Hoechst High Intensity Objects (%)” value [1] was 5% and 7%, the “Population Membrane Permeable-Phenotype (%)” value [1] was 0% and the “Population Mitochondria Different-Phenotype (%)” value [1] was 41% and 62%. The “Population Mitotic Cells (%)” value [1] was 68% and 39%, the “Population Normal (%)” value [1] was 94% and 92% and the “Population Pyknosed Nuclei (%)” value [1] was 15% and 14%. For the same compound, the “Population Tubulin-Different-Phenotype (%)” value [1] was 35% and 26%, the “Total Cell Count” value [1] was 444 and 314 and the “Population Apoptotic (%)” value [2] was 50% and 72%. For the same compound, the “Population Fragmented Nuclei (%)” value [2] was 6% and 7%, the “Population Healthy Nuclei (%)” value [2] was 73% and the “Population Hoechst High Intensity Objects (%)” value [2] was 13% and 20%. The “Population Membrane Permeable-Phenotype (%)” value [2] was 0%, the “Population Mitochondria Different-Phenotype (%)” value [2] was 78% and 89% and the “Population Mitotic Cells (%)” value [2] was 49% and 28%. For the same compound, the “Population Normal (%)” value [2] was 86% and 80%, the “Population Pyknosed Nuclei (%)” value [2] was 20% and 18% and the “Population Tubulin-Different-Phenotype (%)” value [2] was 78% and 72%. The “Total Cell Count” value [2] was 362 and 330, the “Population Apoptotic (%)” value [3] was 30% and 38% and the “Population Fragmented Nuclei (%)” value [3] was 8% and 5%. The “Population Healthy Nuclei (%)” value [3] was 80% and 82%, the “Population Hoechst High Intensity Objects (%)” value [3] was 4% and 6% and the “Population Membrane Permeable-Phenotype (%)” value [3] was 1% and 0%. The “Population Mitochondria Different-Phenotype (%)” value [3] was 28% and 53%, the “Population Mitotic Cells (%)” value [3] was 69% and 61% and the “Population Normal (%)” value [3] was 95% and 93%. The “Population Pyknosed Nuclei (%)” value [3] was 10% and 12%, the “Population Tubulin-Different-Phenotype (%)” value [3] was 23% and 22% and the “Total Cell Count” value [3] was 601 and 387. For the same compound, the “Population Apoptotic (%)” value [4] was 45% and 60%, the “Population Fragmented Nuclei (%)” value [4] was 10% and 12% and the “Population Healthy Nuclei (%)” value [4] was 71% and 68%. For the same compound, the “Population Hoechst High Intensity Objects (%)” value [4] was 7% and 21%, the “Population Membrane Permeable-Phenotype (%)” value [4] was 0% and the “Population Mitochondria Different-Phenotype (%)” value [4] was 74% and 80%. For the same compound, the “Population Mitotic Cells (%)” value [4] was 54% and 40%, the “Population Normal (%)” value [4] was 92% and 78% and the “Population Pyknosed Nuclei (%)” value [4] was 17% and 19%. The “Population Tubulin-Different-Phenotype (%)” value [4] was 69% and 58%, the “Total Cell Count” value [4] was 454 and 400 and the “Population Apoptotic (%)” value [5] was 31% and 40%. For the same compound, the “Population Fragmented Nuclei (%)” value [5] was 12% and 10%, the “Population Healthy Nuclei (%)” value [5] was 78% and 82% and the “Population Hoechst High Intensity Objects (%)” value [5] was 4% and 3%. For the same compound, the “Population Membrane Permeable-Phenotype (%)” value [5] was 1%, the “Population Mitochondria Different-Phenotype (%)” value [5] was 22% and 29% and the “Population Mitotic Cells (%)” value [5] was 68% and 60%. For the same compound, the “Population Normal (%)” value [5] was 95% and 96%, the “Population Pyknosed Nuclei (%)” value [5] was 9% and 6% and the “Population Tubulin-Different-Phenotype (%)” value [5] was 16%. The “Total Cell Count” value [5] was 928 and 603, the “Population Apoptotic (%)” value [6] was 47% and 60% and the “Population Fragmented Nuclei (%)” value [6] was 12%. For the same compound, the “Population Healthy Nuclei (%)” value [6] was 73% and 70%, the “Population Hoechst High Intensity Objects (%)” value [6] was 16% and 21% and the “Population Membrane Permeable-Phenotype (%)” value [6] was 0%. The “Population Mitochondria Different-Phenotype (%)” value [6] was 74% and 76%, the “Population Mitotic Cells (%)” value [6] was 52% and 39% and the “Population Normal (%)” value [6] was 83% and 78%. For the same compound, the “Population Pyknosed Nuclei (%)” value [6] was 13% and 17%, the “Population Tubulin-Different-Phenotype (%)” value [6] was 55% and 52% and the “Total Cell Count” value [6] was 538 and 417.
